The results in this text go back to ChEMBL document CHEMBL4732158, “Bicyclic Ligand-Biased Agonists of S1P: Exploring Side Chain Modifications to Modulate the PK, PD, and Safety Profiles” (J Med Chem, 2021).

The subject of data set [1] is Rattus norvegicus. Description: Reduction in circulating lymphocytes count in Lewis rat at 2 mg/kg, po measured at 4 hrs by hematology analyzer based analysis. In kind it is functional. Set-up: scale not given: the % may be the effect or the level left. In outline:
(§1)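 Lewis rats (n = 2−4) dosed orally; whole-blood lymphocyte counts taken 4 h and 24 h after dosing and reduction expressed versus vehicle-treated rats. Significance by ANOVA with Dunnett's test (p < 0.05 vs vehicle). Blood levels of parent and phosphate metabolite measured at the same time points in this PK/PD screen.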

The nature of data set [2]: Drug concentration in Lewis rat blood assessed as concentration of parent compound at 2 mg/kg, po measured at 4 hrs by LC-MS/MS analysis. Format: ADME, organism-based. The note with it: Lewis, blood, read-out: Ct. The essentials: (§2)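 Lewis rats (n = 2−4) dosed orally at 0.5, 1, 2 or 5 mg/kg; blood parent and phosphate metabolite concentrations and lymphocyte counts taken 4 and 24 h post-dose; phosphate-to-parent ratio from 24 h levels; significance versus vehicle by ANOVA with Dunnett's test.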

A short description of data set [3]: Reduction in circulating lymphocytes count in Lewis rat at 2 mg/kg, po measured at 24 hrs by hematology analyzer based analysis. Also on record: scale not given: the % may be the effect or the level left. The note with it: in vivo. Format: Functional, organism-based. In outline:
as §1

Data set [4] can be described thus: Drug concentration in Lewis rat blood assessed as concentration of parent compound at 2 mg/kg, po measured at 24 hrs by LC-MS/MS analysis. In kind it is ADME, organism-based. The note with it: in vivo, read-out: Ct. In outline: as §2
Data set [5] can be described thus: Half life in Lewis rat at 2 mg/kg, po measured at 4 to 72 hrs. In kind it is ADME, organism-based. The note with it: Lewis, in vivo, time 4-72 hrs. In outline: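 Half-life estimated from oral-dosing blood PK profiles in Lewis rats sampled at four time points: 4, 24, 48 and 72 h.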
Data set [6] can be described thus: Ratio of drug metabolism in Lewis rat blood assessed as phosphate ester metabolite to parent drug at 2 mg/kg, po measured at 24 hrs by LC-MS/MS analysis. Format: ADME, organism-based. The note with it: in vivo. The essentials: as §2
A short description of data set [7]: Pulmonary toxicity in Lewis rat assessed as fold elevation of BAL protein content at 2 mg/kg, po by chemistry analyzer based analysis relative to control. In kind it is organism-based. The note with it: in vivo. In outline:
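Lewis rats dosed orally; bronchoalveolar lavage protein measured at study end, expressed as fold over vehicle control.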

The nature of data set [8]: Cardiotoxicity in human iPSC derived cardiomyocytes assessed as change in heart rate at 1 nM measured over 2 hrs by multi-electrode array relative to control. To be noted: stem cell-derived cardiomyocyte, 0.001 µM. Format: toxicity, cell-based. In outline: (§3)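 Phosphate metabolite of each compound prepared and tested on cultured human induced pluripotent stem cell-derived cardiomyocytes at 1 and 10 nM; beat rate change averaged over three or more replicates per concentration unless noted (some n = 2).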

A short description of data set [9]: Cardiotoxicity in human iPSC derived cardiomyocytes assessed as change in heart rate at 10 nM measured over 2 hrs by multi-electrode array relative to control. In kind it is toxicity, cell-based. To be noted: stem cell-derived cardiomyocyte, 0.01 µM. In outline: as §3
A short description of data set [10]: Clearance in cynomolgus monkey at 1 mg/kg, iv. In kind it is ADME, organism-based, Macaca fascicularis. The note with it: in vivo.
Data set [11] is described as follows: Volume of distribution at steady state in cynomolgus monkey at 1 mg/kg, po or 1 mg/kg, iv. In kind it is ADME, organism-based, Macaca fascicularis. The note with it: in vivo, read-out: Vdss. In outline: (§4)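 Single IV and oral dosing in male animals, n = 3. Rats were Sprague-Dawley. Vehicle: 18.4% hydroxypropyl-β-cyclodextrin in 13.8 mM citric acid. Blood concentrations followed over time; terminal T1/2 and steady-state volume of distribution taken from the IV dose.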

A short description of data set [12]: Terminal half life in cynomolgus monkey at 1 mg/kg, po or 1 mg/kg, iv. Format: ADME, organism-based, Macaca fascicularis. To be noted: in vivo, read-out: beta t1/2 (converted). The essentials: as §4
Data set [13] in a line: Oral bioavailability in cynomolgus monkey at 1 mg/kg. Format: ADME, organism-based, Macaca fascicularis. The note with it: in vivo.
The nature of data set [14]: Clearance in Sprague- Dawley rat at 2 mg/kg, iv. Format: ADME, organism-based. The note with it: in vivo.
Data set [15] is described as follows: Volume of distribution at steady state in Sprague- Dawley rat at 2 mg/kg, iv. In kind it is ADME, organism-based. The note with it: in vivo, read-out: Vdss. In outline:
as §4

Data set [16] can be described thus: Terminal half life in Sprague- Dawley rat at 2 mg/kg, iv. In kind it is ADME, organism-based. To be noted: in vivo, read-out: beta t1/2 (converted). The essentials: as §4
Data set [17] in a line: Terminal half life in dog at 1 mg/kg, po. In kind it is ADME, organism-based, Canis lupus familiaris. The note with it: in vivo, read-out: beta t1/2 (converted).
Data set [18] is described as follows: AUC ratio in orally dosed Sprague-Dawley rat blood assessed as phosphate metabolite to parent compound. Format: ADME, organism-based. To be noted: in vivo, po. The essentials: (§5)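 Phosphate-to-parent ratio computed as blood AUC ratio after oral dosing in rats, dogs and monkeys.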
Data set [19] is described as follows: AUC ratio in orally dosed cynomolgus monkey blood assessed as phosphate metabolite to parent compound. Format: ADME, organism-based, Macaca fascicularis. The note with it: in vivo, po. The essentials: as §5
A short description of data set [20]: AUC ratio in orally dosed Beagle dog blood assessed as phosphate metabolite to parent compound. In kind it is ADME, organism-based, Canis lupus familiaris. The note with it: in vivo, po. In outline:
as §5

Data set [21] relates to Rattus norvegicus. As to the kind of experiment: Antiinflammatory activity in complete freund's adjuvant-induced Lewis rat model of arthritis assessed as effective dose administered via oral gavage once daily by plethysmometric method. Format: functional.
Data set [22] deals with Rattus norvegicus. As to the kind of experiment: Antiinflammatory activity in complete freund's adjuvant-induced Lewis rat model of arthritis assessed as reduction in paw swelling at 0.3 mg/kg, po administered via gavage once daily and measured at day 13 to 20 by plethysmometric method relative to control. Format: functional. Set-up: scale not given: the % may be the effect or the level left. To be noted: time 13-20 day.

As usually defined, the clearance is a measure of how efficiently the substance is removed, as volume per time. Usually bioavailability stands for the share of a dose that reaches the circulation, judged against a reference dose that is usually intravenous. What is called ED50 is the midpoint of the dose-response relation. Take `COCCCCCC1CCc2cc([C@H]3CC[C@](N)(CO)C3)ccc2C1` (single isomer, unassigned; 24): the Activity in data set [1] is reported as 67%; in data set [3], 82%; in data set [8], -7%; in data set [9], -23%; in [22], 50%. Moreover, the concentration at 4 h in data set [2] was found to be 188 nM. The concentration in data set [4] was determined as 98 nM. Also, the half-life in data set [5] is 1080 min; in data set [12], 1020 min; in data set [16], 1140 min; in data set [17], 3.38 days. Further, the Ratio in data set [6] came to 2.6. In data set [7], the “fold change (FC)” value is reported as 1.5. For the same molecule, the results for the clearance in data set [10] and in [14] were 9.7 mL/min/kg and 10 mL/min/kg, respectively. The Vd in data set [11] worked out at 9.9 L/kg; in data set [15] it was 13 L/kg. For the same molecule, the bioavailability in data set [13] came out at 69%. Besides, the “Ratio AUC” value is on record as 0.3 in data set [18], under 0.1 in data set [19] and 0.31 in data set [20]. Besides, the ED50 in [21] was 0.3 mg/kg.
